Data from ChEMBL document CHEMBL1145089, “Development of water-soluble prodrugs of the HIV-1 protease inhibitor KNI-727: importance of the conversion time for higher gastrointestinal absorption of prodrugs based on spontaneous chemical cleavage” (J Med Chem, 2003).

Tests used:
[1] = Bioavailability; format: ADME, organism-based; conditions: eutheria, in vivo
Outline: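 Rat intraduodenal dosing (dose equivalent to 10 mg/kg parent drug, 50% PEG or saline, 1 mL/kg). Plasma parent drug measured by RP-HPLC over 8 h. Bioavailability is the ratio of mean AUC0–8 (×10) against intravenous parent drug at 1 mg/kg in ethanol cosolvent via femoral vein (n = 2).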

[2] = In vitro half life at pH 7.4 and 37 degrees C; format: ADME; conditions: buffer
Outline: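 Prodrug, added as 0.5 mM DMSO stock (10 μL into 1 mL), incubated in PBS pH 7.4 at 37 °C. Release of parent drug followed by RP-HPLC. t1/2 is the time to 50% release of parent drug. Means ± SEM of three experiments.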

[3] = Area under curve (AUC) was determined; format: ADME; set-up: concentration or dose not given beside the values
Outline: (§1)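 Male Sprague–Dawley rats (240–300 g, n = 5 or 3), fasted overnight, given the agent intraduodenally via duodenal cannula at a dose equivalent to 10 mg/kg parent drug, in 50% PEG (8000) or saline, 1 mL/kg. Arterial blood taken at 5 min–8 h. Plasma was ethyl acetate extracted and the parent drug quantified by RP-HPLC (UV 202 nm). Cmax/Tmax from mean profiles; AUC0–8 by linear trapezoidal rule.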

[4] = C max was determined; format: ADME, organism-based; conditions: in vivo; outline: as §1
[5] = T max was determined; format: ADME; outline: as §1

SMILES | bioavailability [1] [%] | half-life [2] [min] | AUC [3] [ng·h/mL] | Cmax [4] [ng/mL] | Tmax [5] [min]
Cc1cccc(C)c1OCC(=O)N[C@@H](Cc1ccccc1)[C@H](OC(=O)CCC(=O)NCCN1CCOCC1)C(=O)N1CSC(C)(C)[C@H]1C(=O)NC(C)(C)C.Cl | 23.1 | 40.3 | 5250 | 1890 | 30
Cc1cccc(C)c1OCC(=O)N[C@@H](Cc1ccccc1)[C@H](OC(=O)CCC(=O)NCCN1CCCC1)C(=O)N1CSC(C)(C)[C@H]1C(=O)NC(C)(C)C.Cl | 16.1 | 7.9 | 3650 | 840 | 15
Cc1cccc(C)c1OCC(=O)N[C@@H](Cc1ccccc1)[C@H](OC(=O)CCCC(=O)NCCN)C(=O)N1CSC(C)(C)[C@H]1C(=O)NC(C)(C)C.Cl | 9.4 | 1240 | 2130 | 460 | 60
Cc1cccc(C)c1OCC(=O)N[C@@H](Cc1ccccc1)[C@H](OC(=O)CCC(=O)NCc1cccnc1)C(=O)N1CSC(C)(C)[C@H]1C(=O)NC(C)(C)C.Cl | 26.4 | 35.4 | 6000 | 1370 | 30
Cc1cccc(C)c1OCC(=O)N[C@@H](Cc1ccccc1)[C@H](O)C(=O)N1CSC(C)(C)[C@H]1C(=O)NC(C)(C)C | 15.8 | – | 3580 | 1230 | 5
Cc1cccc(C)c1OCC(=O)N[C@@H](Cc1ccccc1)[C@H](OC(=O)CCC(=O)NCc1ccncc1)C(=O)N1CSC(C)(C)[C@H]1C(=O)NC(C)(C)C.Cl | 29 | 34.9 | 6570 | 1620 | 30
Cc1cccc(C)c1OCC(=O)N[C@@H](Cc1ccccc1)[C@H](OC(=O)CCC(=O)NCCN)C(=O)N1CSC(C)(C)[C@H]1C(=O)NC(C)(C)C.Cl | 17.5 | 12.7 | 3980 | 650 | 240
Cc1cccc(C)c1OCC(=O)N[C@@H](Cc1ccccc1)[C@H](OC(=O)CCC(=O)NCCN1CCCCC1)C(=O)N1CSC(C)(C)[C@H]1C(=O)NC(C)(C)C.Cl | – | 3.6 | – | – | –
Cc1cccc(C)c1OCC(=O)N[C@@H](Cc1ccccc1)[C@H](OC(=O)CCC(=O)NCCCN1CCOCC1)C(=O)N1CSC(C)(C)[C@H]1C(=O)NC(C)(C)C.Cl | 6.9 | 79.5 | 1570 | 410 | 30
CCCNC(=O)CCC(=O)O[C@H](C(=O)N1CSC(C)(C)[C@H]1C(=O)NC(C)(C)C)[C@H](Cc1ccccc1)NC(=O)COc1c(C)cccc1C | – | 922 | – | – | –
Cc1cccc(C)c1OCC(=O)N[C@@H](Cc1ccccc1)[C@H](OC(=O)CCC(=O)NCc1ccccn1)C(=O)N1CSC(C)(C)[C@H]1C(=O)NC(C)(C)C.Cl | – | 48.5 | – | – | –
Cc1cccc(C)c1OCC(=O)N[C@@H](Cc1ccccc1)[C@H](OC(=O)CCCC(=O)NCCN1CCOCC1)C(=O)N1CSC(C)(C)[C@H]1C(=O)NC(C)(C)C.Cl | 5.4 | 2060 | 1230 | 480 | 30
